Test results published in ChEMBL document CHEMBL3351709, “Limonoids from the seeds of Swietenia macrophylla with inhibitory activity against dengue virus 2” (J Nat Prod, 2014).

Experiments:
dengue virus type 2 = assay: Antiviral activity against dengue virus 2 infected in human HuH7 cells after 72 hrs by Western blot and ECL detection based assay; type: functional, organism-based; conditions: Huh-7, 72 h
Outline: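 Huh-7 cells (ATCC) in DMEM with 10% FBS, 1% nonessential amino acids and 1% antibiotic-antimycotic, 37 °C, 5% CO2. Seeded at 5 × 10^4 cells/mL/well for 12–16 h, then infected with DENV-2 strain 16681 at MOI 0.2 for 2 h at 37 °C. Washed with PBS and refed with compound in DMEM–10% FBS. At 72 h p.i., NS2B Western blot with GAPDH loading control and ECL detection. Ribavirin as reference.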

[1] = Cytotoxicity against human HuH7 cells after 72 hrs by MTS assay; type: cell-based, Huh-7
[2] = Selectivity index, ratio of CC50 against human HuH7 cells to EC50 against dengue virus 2; type: toxicity, cell-based, Huh-7; conditions: read-out: Ratio CC50/EC50

With CC[C@H](C)C(=O)O[C@@H]1[C@@H]2C(=O)[C@](C)(C3CC[C@]4(C)[C@@H](CC(=O)O[C@H]4c4ccoc4)[C@]34O[C@H]24)[C@@H]([C@@H](O)C(=O)OC)C1(C)C (some centres undefined) the EC50 (dengue virus type 2) was 7.2 µM, the CC50 at 72 h [1] was over 200 µM and the selectivity ratio [2] was over 27.7.
In the case of C/C=C(\C)C(=O)O[C@@H]1[C@H]2C=C3[C@@H]4CC(=O)O[C@@H](c5ccoc5)[C@]4(C)CC[C@@H]3[C@@](C)(C2=O)[C@@H]([C@@H](OC(C)=O)C(=O)OC)C1(C)C, the EC50 (dengue virus type 2) is reported as 6.3 µM, the CC50 at 72 h [1] is reported as 83 µM and the selectivity ratio [2] is reported as 13.2.
Work on CC1(C)C(=O)C=C[C@]2(C)[C@H]3CC[C@@]4(C)[C@H](c5ccoc5)OC(=O)[C@H]5O[C@]54[C@]3(C)[C@H](O)C[C@@H]12 [DEACETYLGEDUNIN] yielded an EC50 (dengue virus type 2) of 12.5 µM, a CC50 at 72 h [1] of 105 µM and a selectivity ratio [2] of 8.4.
Compound C=C1[C@@H]2CC[C@@]3(C)[C@H](c4ccoc4)OC(=O)C[C@]13O[C@H]1CC(=O)C(C)(C)[C@H](CC(=O)OC)[C@]12C [METHYLANGOLENSATE] has an EC50 (dengue virus type 2) of 4.3 µM, a CC50 at 72 h [1] of 116 µM and a selectivity ratio [2] of 27.
With NC(=O)c1ncn([C@@H]2O[C@H](CO)[C@@H](O)[C@H]2O)n1 [RIBAVIRIN] the EC50 (dengue virus type 2) was 12.6 µM and the selectivity ratio [2] was 4.47.
